According to ChEMBL document CHEMBL1124186, “Synthesis and evaluation of tylosin-related macrolides modified at the aldehyde function: a new series of orally effective antibiotics” (1988):
≈ marks a conversion by molar mass, not a printed value.

Tests used:
Bacteroides fragilis [1] = assay: In vitro antimicrobial activity against anaerobic bacteria bacteroides fragilis 111; format: functional
Bacteroides fragilis [2] = assay: In vitro antimicrobial activity against anaerobic bacteria bacteroides fragilis 1877; format: functional
Bacteroides fragilis [3] = assay: In vitro antimicrobial activity against anaerobic bacteria bacteroides fragilis 1936B,; format: functional
Eikenella corrodens = assay: In vitro antimicrobial activity against anaerobic bacteria bacteroides corrodens 1874; format: functional
Phocaeicola vulgatus = assay: In vitro antimicrobial activity against anaerobic bacteria bacteroides vulgatus 1211; format: functional
[4] = system: Prevotella melaninogenica; assay: In vitro antimicrobial activity against anaerobic bacteria bacteroides melaninogenicus 1856,; format: functional
[5] = system: Bacteroides thetaiotaomicron; assay: In vitro antimicrobial activity against anaerobic bacteria bacteroides thetaiotaomicron 1438; format: functional
Clostridioides difficile = assay: In vitro antimicrobial activity against anaerobic bacteria Clostridium difficile 2994; format: functional
Clostridium perfringens = assay: In vitro antimicrobial activity against anaerobic bacteria clostridium perfringens 81,; format: functional
Clostridium septicum = assay: In vitro antimicrobial activity against anaerobic bacteria clostridium septicum 1128; format: functional
Chlamydia trachomatis = assay: In vitro antimicrobial activity against chlamydia trachomatis.; format: functional
Fusobacterium = assay: In vitro antimicrobial activity against anaerobic bacteria fusobacterium symbiosum 1470; format: functional
Haemophilus influenzae [6] = assay: In vitro antimicrobial activity against aerobic bacteria Haemophilus influenzae 76; format: functional
Haemophilus influenzae [7] = assay: In vitro antimicrobial activity against aerobic bacteria Haemophilus influenzae MX366,; format: functional
Haemophilus influenzae [8] = assay: In vitro antimicrobial activity against Haemophilus influenzae.; format: functional
[9] = system: Haemophilus parainfluenzae; assay: In vitro antimicrobial activity against aerobic bacteria Haemophilus parainfluenzae 9796; format: functional
[10] = In vitro antimicrobial activity against anaerobic bacteria peptostreptococcus intermedius 1264; format: functional
[11] = system: Peptoniphilus asaccharolyticus; assay: In vitro antimicrobial activity against anaerobic bacteria peptococcus asaccharolyticus 1302; format: functional
Anaerococcus prevotii = assay: In vitro antimicrobial activity against anaerobic bacteria peptococcus prevoti 1281; format: functional
Cutibacterium acnes = assay: In vitro antimicrobial activity against anaerobic bacteria propionibacterium acnes 79; format: functional
Streptococcus [12] = assay: In vitro antimicrobial activity against aerobic bacteria Streptococcus B 8; format: functional
Streptococcus [13] = assay: In vitro antimicrobial activity against aerobic bacteria Streptococcus C 24; format: functional
Streptococcus [14] = assay: In vitro antimicrobial activity against aerobic bacteria Streptococcus D 8043; format: functional
Streptococcus [15] = assay: In vitro antimicrobial activity against aerobic bacteria Streptococcus D 9960; format: functional
Streptococcus [16] = assay: In vitro antimicrobial activity against aerobic bacteria Streptococcus G Kruder; format: functional; details: Streptococcus; read-out: MIC
[17] = system: Staphylococcus epidermidis; assay: In vitro antimicrobial activity against aerobic bacteria Streptococcus epi 270; format: functional
Staphylococcus aureus [18] = assay: In vitro antimicrobial activity against Staphylococcus aureus X1; format: functional
Staphylococcus aureus [19] = assay: In vitro antimicrobial activity against aerobic bacteria Staphylococcus aureus 513E; format: functional
Staphylococcus aureus [20] = assay: In vitro antimicrobial activity against aerobic bacteria Staphylococcus aureus V140,; format: functional
Staphylococcus aureus [21] = assay: In vitro antimicrobial activity against aerobic bacteria Staphylococcus aureus V41; format: functional
Staphylococcus aureus [22] = assay: In vitro antimicrobial activity against aerobic bacteria Staphylococcus aureus X400; format: functional
Streptococcus pyogenes [23] = assay: Effective dose against Streptococcus pyogenes C203 when administered orally; format: functional; details: po
Summary of the method: (§1)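 Mouse protection test: infected mice were dosed twice, at 1 and 5 h postinfection, either subcutaneously or orally. […] The result is expressed as ED50 in mg/kg × 2.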

Streptococcus pyogenes [24] = assay: Effective dose against Streptococcus pyogenes C203 when administered sc; format: functional; summary of the method: as §1
Streptococcus pneumoniae [25] = assay: In vitro antimicrobial activity against aerobic bacteria Streptococcus pneumoniae B1-438; format: functional, streptococcus pneum
Streptococcus pyogenes [26] = assay: In vivo effective dose against experimental infections in rodent caused by Streptococcus pyogenes C203 when administered sc; format: functional
Streptococcus sanguinis = assay: In vitro antimicrobial activity against aerobic bacteria Streptococcus sanguis MX132; format: functional
Streptococcus pneumoniae [27] = assay: In vitro antimicrobial activity against Streptococcus pneumoniae; format: functional
[28] = system: Staphylococcus epidermidis; assay: In vitro antimicrobial activity against Staphylococcus epidermidis EPI1; format: functional
[29] = system: Staphylococcus epidermidis; assay: In vitro antimicrobial activity against aerobic bacteria Streptococcus epi 222; format: functional
Enterococcus faecium = assay: In vitro antimicrobial activity against Streptococcus faecium X66; format: functional, streptococcus fae-cium
Streptococcus pyogenes [30] = assay: In vitro antimicrobial activity against Streptococcus pyogenes C203; format: functional
Streptococcus viridans = assay: In vitro antimicrobial activity against aerobic bacteria Streptococcus viridans 9943; format: functional
Streptococcus [31] = assay: In vitro antimicrobial activity against aerobic bacteria Streptococcus B 5; format: functional
Staphylococcus aureus [32] = assay: In vitro antimicrobial activity against aerobic bacteria Staphylococcus aureus V135; format: functional
Haemophilus influenzae [33] = assay: In vitro antimicrobial activity against aerobic bacteria Haemophilus influenzae 465; format: functional
[34] = system: Prevotella melaninogenica; assay: In vitro antimicrobial activity against anaerobic bacteria bacteroides melaninogenicus 2736; format: functional
[35] = system: Fusobacterium necrophorum; assay: In vitro antimicrobial activity against anaerobic bacteria usobacterium necrophorum 6054A; format: functional
Collinsella aerofaciens [36] = assay: In vitro antimicrobial activity against anaerobic bacteria eubacterium aerofaciens 1235; format: functional
Streptococcus [37] = assay: In vitro antimicrobial activity against aerobic bacteria Streptococcus D 2041; format: functional
[38] = system: Peptostreptococcus anaerobius; assay: In vitro antimicrobial activity against anaerobic bacteria eubacterium peptostreptococcus anaerobius 1428,; format: functional
Streptococcus pyogenes [39] = assay: Antimicrobial activity against Streptococcus pyogenes C203; format: functional
Streptococcus pyogenes [40] = assay: In vivo effective dose against experimental infections in rodent caused by Streptococcus pyogenes C203 when administered orally; format: functional; details: po
Collinsella aerofaciens [41] = assay: In vitro antimicrobial activity against anaerobic bacteria aerofaciens 1235; format: functional
[42] = system: Peptostreptococcus anaerobius; assay: In vitro antimicrobial activity against anaerobic bacteria peptostreptococcus anaerobius 1428,; format: functional

For `CC[C@H]1OC(=O)C[C@@H](O)[C@H](C)[C@@H](O[C@@H]2O[C@H](C)[C@@H](O)[C@H](N(C)C)[C@H]2O)[C@@H](CC=O)C[C@@H](C)C(=O)/C=C/C(C)=C/[C@@H]1CO`, the MIC (Bacteroides fragilis [1]) was 32 µg/mL (≈ 53.5 µM), the MIC (Bacteroides fragilis [2]) was 64 µg/mL (≈ 107 µM) and the MIC (Bacteroides fragilis [3]) was 32 µg/mL (≈ 53.5 µM). For the same molecule, the MIC (Eikenella corrodens) was 32 µg/mL (≈ 53.5 µM), the MIC (Phocaeicola vulgatus) was 32 µg/mL (≈ 53.5 µM) and the MIC [4] was 8 µg/mL (≈ 13.4 µM). It also gave an MIC [5] of 128 µg/mL (≈ 214 µM), an MIC (Clostridioides difficile) of 4 µg/mL (≈ 6.69 µM) and an MIC (Clostridium perfringens) of less than 0.5 µg/mL. The MIC (Clostridium septicum) was 4 µg/mL (≈ 6.69 µM), the MIC (Chlamydia trachomatis) was 0.5 µg/mL (≈ 0.836 µM) and the MIC (Fusobacterium) was less than 0.005 µg/mL. It also gave an MIC (Haemophilus influenzae [6]) of 2 µg/mL (≈ 3.35 µM), an MIC (Haemophilus influenzae [7]) of 2 µg/mL (≈ 3.35 µM) and an MIC (Haemophilus influenzae [8]) of 2 µg/mL (≈ 3.35 µM). For the same molecule, the MIC [9] was 4 µg/mL (≈ 6.69 µM), the MIC [10] was 1 µg/mL (≈ 1.67 µM) and the MIC [11] was 2 µg/mL (≈ 3.35 µM). For the same molecule, the MIC (Anaerococcus prevotii) was 16 µg/mL (≈ 26.8 µM), the MIC (Cutibacterium acnes) was 8 µg/mL (≈ 13.4 µM) and the MIC (Streptococcus [12]) was 0.5 µg/mL (≈ 0.836 µM). The MIC (Streptococcus [13]) was 0.5 µg/mL (≈ 0.836 µM), the MIC (Streptococcus [14]) was 0.5 µg/mL (≈ 0.836 µM) and the MIC (Streptococcus [15]) was 1 µg/mL (≈ 1.67 µM). It also gave an MIC (Streptococcus [16]) of 0.25 µg/mL (≈ 0.418 µM), an MIC [17] greater than 128 µg/mL and an MIC (Staphylococcus aureus [18]) of 1 µg/mL (≈ 1.67 µM). The MIC (Staphylococcus aureus [19]) was 1 µg/mL (≈ 1.67 µM), the MIC (Staphylococcus aureus [20]) was 1 µg/mL (≈ 1.67 µM) and the MIC (Staphylococcus aureus [21]) was 2 µg/mL (≈ 3.35 µM). For the same molecule, the MIC (Staphylococcus aureus [22]) was 2 µg/mL (≈ 3.35 µM), the ED50 (Streptococcus pyogenes [23]) was 3.3 mg/kg and the ED50 (Streptococcus pyogenes [24]) was 97 mg/kg. For the same molecule, the MIC (Streptococcus pneumoniae [25]) was greater than 128 µg/mL, the ED50 (Streptococcus pyogenes [26]) was 3.9 mg/kg and the MIC (Streptococcus sanguinis) was 0.25 µg/mL (≈ 0.418 µM). For the same molecule, the MIC (Streptococcus pneumoniae [27]) was 0.25 µg/mL (≈ 0.418 µM), the MIC [28] was 1 µg/mL (≈ 1.67 µM) and the MIC [29] was 0.25 µg/mL (≈ 0.418 µM). It also gave an MIC (Enterococcus faecium) of 1 µg/mL (≈ 1.67 µM), an MIC (Streptococcus pyogenes [30]) of 0.25 µg/mL (≈ 0.418 µM) and an MIC (Streptococcus viridans) greater than 128 µg/mL. For the same molecule, the MIC (Streptococcus [31]) was 1 µg/mL (≈ 1.67 µM), the MIC (Staphylococcus aureus [32]) was 1 µg/mL (≈ 1.67 µM) and the MIC (Haemophilus influenzae [33]) was 4 µg/mL (≈ 6.69 µM). For the same molecule, the MIC [34] was 8 µg/mL (≈ 13.4 µM), the MIC [35] was less than 0.5 µg/mL and the MIC (Collinsella aerofaciens [36]) was less than 0.5 µg/mL. For the same molecule, the MIC (Streptococcus [37]) was 0.5 µg/mL (≈ 0.836 µM), the MIC [38] was 32 µg/mL (≈ 53.5 µM) and the MIC (Streptococcus pyogenes [39]) was 0.25 µg/mL (≈ 0.418 µM). The ED50 (Streptococcus pyogenes [40]) was 102 mg/kg.

`CC[C@H]1OC(=O)C[C@@H](O)[C@H](C)[C@@H](O[C@@H]2O[C@H](C)[C@@H](O[C@H]3C[C@@](C)(O)[C@@H](O)[C@H](C)O3)[C@H](N(C)C)[C@H]2O)[C@@H](CCO)C[C@@H](C)C(=O)/C=C/C(C)=C/[C@@H]1CO[C@@H]1O[C@H](C)[C@@H](O)[C@@H](OC)[C@H]1OC` [RELOMYCIN] showed an MIC (Bacteroides fragilis [1]) of 4 µg/mL (≈ 4.36 µM), an MIC (Bacteroides fragilis [2]) greater than 8 µg/mL and an MIC (Bacteroides fragilis [3]) of 8 µg/mL (≈ 8.71 µM). It also gave an MIC (Eikenella corrodens) greater than 8 µg/mL, an MIC (Phocaeicola vulgatus) greater than 8 µg/mL and an MIC [4] of 4 µg/mL (≈ 4.36 µM). For the same molecule, the MIC [5] was 4 µg/mL (≈ 4.36 µM), the MIC (Clostridioides difficile) was 1 µg/mL (≈ 1.09 µM) and the MIC (Clostridium perfringens) was greater than 8 µg/mL. The MIC (Clostridium septicum) was 8 µg/mL (≈ 8.71 µM), the MIC (Chlamydia trachomatis) was greater than 1 µg/mL and the MIC (Collinsella aerofaciens [41]) was 1 µg/mL (≈ 1.09 µM). The MIC (Fusobacterium) was 4 µg/mL (≈ 4.36 µM), the MIC (Haemophilus influenzae [8]) was greater than 128 µg/mL and the MIC [10] was greater than 8 µg/mL. For the same molecule, the MIC [11] was 1 µg/mL (≈ 1.09 µM), the MIC (Anaerococcus prevotii) was greater than 8 µg/mL and the MIC (Cutibacterium acnes) was 8 µg/mL (≈ 8.71 µM). The MIC (Staphylococcus aureus [18]) was 4 µg/mL (≈ 4.36 µM), the ED50 (Streptococcus pyogenes [26]) was 15.4 mg/kg and the MIC (Streptococcus pneumoniae [27]) was 32 µg/mL (≈ 34.9 µM). It also gave an MIC [28] of 4 µg/mL (≈ 4.36 µM), an MIC (Enterococcus faecium) of 64 µg/mL (≈ 69.7 µM) and an MIC (Streptococcus pyogenes [30]) of 2 µg/mL (≈ 2.18 µM). It also gave an MIC [42] greater than 8 µg/mL, an MIC [34] of 8 µg/mL (≈ 8.71 µM) and an MIC [35] of 1 µg/mL (≈ 1.09 µM). It also gave an ED50 (Streptococcus pyogenes [40]) greater than 100 mg/kg.

`CC[C@H]1OC(=O)C[C@@H](O)[C@H](C)[C@@H](O[C@@H]2O[C@H](C)[C@@H](O)[C@H](N(C)C)[C@H]2O)[C@@H](C)C[C@@H](C)C(=O)/C=C/C(C)=C/[C@@H]1CO` showed an MIC (Haemophilus influenzae [8]) of 4 µg/mL (≈ 7.02 µM), an MIC (Staphylococcus aureus [18]) of 4 µg/mL (≈ 7.02 µM) and an ED50 (Streptococcus pyogenes [23]) of 121 mg/kg. It also gave an ED50 (Streptococcus pyogenes [24]) greater than 30 mg/kg, an ED50 (Streptococcus pyogenes [26]) greater than 30 mg/kg and an MIC (Streptococcus pneumoniae [27]) of 4 µg/mL (≈ 7.02 µM). The MIC [28] was 2 µg/mL (≈ 3.51 µM), the MIC (Enterococcus faecium) was 4 µg/mL (≈ 7.02 µM) and the MIC (Streptococcus pyogenes [30]) was 4 µg/mL (≈ 7.02 µM). The MIC (Streptococcus pyogenes [39]) was 4 µg/mL (≈ 7.02 µM) and the ED50 (Streptococcus pyogenes [40]) was 121 mg/kg.
